High-throughput results: PubChem, several laboratories
MC4R antag cAMP = blocks human MC4R cAMP signaling; P32245; inhibition, % at 6.5 µM; 360,000 tested, 0.48% active; MC4R-expressing cells, MTII-stimulated cAMP, LANCE TR-FRET; AID 540295;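 active = inhibition above its plate's cutoff, the mean of tested wells on that plate plus 3 SD, cut at about 29% in these data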
Target sequence (P32245 whole entry, looked up): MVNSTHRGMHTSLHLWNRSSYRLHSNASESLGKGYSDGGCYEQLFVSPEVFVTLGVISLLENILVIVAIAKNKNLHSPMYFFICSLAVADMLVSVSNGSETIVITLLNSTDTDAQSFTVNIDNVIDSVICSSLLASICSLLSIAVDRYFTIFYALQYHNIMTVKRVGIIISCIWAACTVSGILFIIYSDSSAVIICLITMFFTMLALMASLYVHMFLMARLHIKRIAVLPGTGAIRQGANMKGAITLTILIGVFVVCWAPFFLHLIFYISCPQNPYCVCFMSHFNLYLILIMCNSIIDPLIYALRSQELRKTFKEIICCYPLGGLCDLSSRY
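material = U2OS cells stably expressing human melanocortin 4 receptor (MC4R) | also added = Melanotan II challenge | dosing = single nominal compound dose of 6.5 µM | detection = TR-FRET with Eu-cAMP and labeled anti-cAMP, 671 nm | replication = singlicate | timing = compound 30 min, challenge 1 h, detection 1 h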
A1 inh = inhibitors of the anti-apoptotic protein A1, read as caspase activation | MEF A1-2A-BIM cells, Caspase-Glo 3/7 luminescence, 3 h; percent of clofoctol response, vehicle zero | caspase activation, % (no concentration beside the values) | 330,000 tested, 0.066% active;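 active = over half of replicate activation scores above 10%, or exactly half above 10 with the replicate mean above 10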
Granule exo inh = lytic granule exocytosis inhibition; AID 651702; TALL-104 LAMP-1 surface exposure, flow cytometry; cells stimulated with thapsigargin and PMA; inhibition, % at 10 µM; 360,000 tested, 0.66% active;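 active = inhibition above about 55%, limit read from the data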
sPLA2-III inh = Inhibits HGIII-sPLA2 liposome hydrolysis, primary screen | Q9NZ20 | QFRET BODIPY PC-A2 liposome hydrolysis, fluorescence | inhibition, % at 12.2 µM | 370,000 tested, 0.56% active | AID 743126;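 active = inhibition above mean plus 3 SD of compounds lying within the high and low control bounds, cut at about 19% in these data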
MC4R barr agon = agonists of human melanocortin 4 receptor (MC4R) beta-arrestin; P32245; U2OS MC4R beta-arrestin complementation, luminescence; percent of melanotan II response, DMSO zero; activation, % at 8.9 µM; 360,000 tested, 0.98% active;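 active = activation above a per-plate cutoff, the mean activation of sample wells on that plate plus 3 SD, cut at about 8% in these data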
NTR1 ag = agonists of human neurotensin receptor NTR1 | P30989 | NTR1-U2OS beta-arrestin-GFP spot imaging, agonist mode | activation, % at 20 µM | 330,000 tested, 0.17% active;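 active = activation at or above 40% of the spot to cytoplasm intensity ratio, with at least 20 cells analyzed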
Target sequence (P30989 whole entry, looked up): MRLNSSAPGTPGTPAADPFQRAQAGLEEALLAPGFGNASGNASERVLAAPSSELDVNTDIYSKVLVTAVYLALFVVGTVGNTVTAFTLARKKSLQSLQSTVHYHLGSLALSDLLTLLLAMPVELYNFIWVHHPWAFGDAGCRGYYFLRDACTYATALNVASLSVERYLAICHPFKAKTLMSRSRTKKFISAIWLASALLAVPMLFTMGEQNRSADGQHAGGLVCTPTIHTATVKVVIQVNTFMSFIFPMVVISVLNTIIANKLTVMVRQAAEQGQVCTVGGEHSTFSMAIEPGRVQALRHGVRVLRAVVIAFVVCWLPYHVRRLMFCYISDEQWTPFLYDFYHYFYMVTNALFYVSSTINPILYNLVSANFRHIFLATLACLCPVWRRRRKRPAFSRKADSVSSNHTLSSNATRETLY
Each line names hits and unclear results; the compound was inactive in the other large screens. This is a sample that favours compounds with a hit; in the whole collection about 2.5% have one here.

CN1CC=C(c2ccc(C(F)(F)F)cc2)N(c2ccccc2)C1=O	none (no result: MC4R antag cAMP, A1 inh, Granule exo inh, MC4R barr agon, NTR1 ag)
Cn1c(SCC(=O)Nc2nccs2)nnc1-c1ccccn1	none
O=C(Nc1ccc(Cl)c(S(=O)(=O)N2CCOCC2)c1)c1ccc(OCC2CCCO2)cc1 (stereo not given)	Granule exo inh 94 (no result: sPLA2-III inh)
COC(=O)[C@]12C[C@H](CC(=O)NCc3ccc(OC)c(OC)c3)C(=O)N(Cc3ccco3)C1=C[C@H](C(C)(C)C)O[C@@H]2C	none (no result: MC4R antag cAMP, A1 inh, Granule exo inh, MC4R barr agon, NTR1 ag)
CC(=O)c1nn(-c2cccc(Br)c2)cc1C(=O)c1ccccc1	MC4R barr agon 9.4
O=C(COC(=O)/C=C/c1cc(Br)ccc1F)Nc1ccc2[nH]c(=O)[nH]c2c1	MC4R barr agon 8.9
COC(=O)[C@]12C[C@H](CC(=O)NCCC(C)C)C(=O)N(Cc3ccccc3)C1=C[C@H](COCc1ccccc1)O[C@@H]2C	none (no result: MC4R antag cAMP, A1 inh, Granule exo inh, MC4R barr agon, NTR1 ag)
O=C(O)CCCN1C(=O)/C(=C/c2ccc(-c3nc4ccccc4s3)o2)SC1=S	Granule exo inh 66
C/C=C(\C)C(=O)OC1[C@H](OC(C)=O)C2(CO)C(CC1(C)C)C1=CCC3C4(C)CCC(O[C@@H]5O[C@H](C(=O)O)[C@@H](O[C@@H]6O[C@H](CO)[C@@H](O)[C@H](O)[C@H]6O)[C@H](O)[C@H]5O[C@H]5O[C@H](CO)[C@@H](O)[C@H](O)[C@H]5O)[C@](C)(CO)C4CCC3(C)[C@]1(C)C[C@H]2O (stereo not given in full)	MC4R antag cAMP 94.8, Granule exo inh 71.0 (no result: A1 inh, sPLA2-III inh, NTR1 ag)
O=C1/C(=C\c2ccccc2)CN(C(=O)CCN2CCCCC2)C/C1=C/c1ccccc1	Granule exo inh 83.2 (no result: A1 inh, NTR1 ag)
COC(=O)C1CN(C(=O)OC(C)(C)C)C2=C1C(=O)CC(C)(C(=O)OC(C)(C)C)C2 (stereo not given)	none (no result: MC4R antag cAMP, A1 inh, Granule exo inh, MC4R barr agon, NTR1 ag)
CCCCNC(=O)C[C@H]1C[C@@]2(C(=O)OC)C(=C[C@H](C3CCCC3)O[C@@H]2C)N(Cc2ccc(Cl)cc2Cl)C1=O	none (no result: MC4R antag cAMP, A1 inh, Granule exo inh, MC4R barr agon, NTR1 ag)
COc1ccc(NC(=O)c2cccc3ccccc23)cc1OC	none (no result: A1 inh, NTR1 ag)
COC(=O)[C@H](C(C)C)N(Cc1cn(Cc2ccccc2)nn1)S(=O)(=O)c1ccc(F)cc1Br	none (no result: MC4R antag cAMP, A1 inh, Granule exo inh, MC4R barr agon, NTR1 ag)
COc1cc(NC(=O)c2cc(-c3ccc4c(c3)OCO4)on2)cc(OC)c1OC	MC4R barr agon 8.8
O=C(OCc1ccccc1)N1CCC2CC1c1cc(Cl)ccc12 (stereo not given)	none (no result: A1 inh, NTR1 ag)
COC1=C[C@H](C(=O)NCc2ccccn2)[C@@]2(C)Cc3ccccc3[C@H]2CC1=O	none (no result: MC4R antag cAMP, A1 inh, Granule exo inh, MC4R barr agon, NTR1 ag)
Oc1c(Cl)cc(Cl)cc1/C=N/c1nc(-c2ccc(Cl)cc2)cs1	MC4R antag cAMP 34.4 (no result: sPLA2-III inh)
CCOC(=O)N1CCC(N2CCCC(CO)(Cc3ccccc3C)C2)CC1 (stereo not given)	none
CCOc1ccc(Cn2nnc(C(=O)Nc3cc(C)cc(C)c3)c2N)cc1	MC4R barr agon 9.4
Cc1ccc2c(CC(=O)OCc3cc(=O)n4c(n3)sc3ccccc34)coc2c1	none
OCCN1CCN(c2nc(-c3ccccc3)c3cc(Cl)ccc3n2)CC1	none
S=C(NCc1ccc(Cl)cc1Cl)Nc1ccccc1	MC4R barr agon 8.9
Cc1cc(C)n(CCc2nc(-c3cc4ccccc4o3)cs2)n1	none
CCCC1=[N+](CC(=O)c2ccc(Br)cc2)CCn2cccc21	none
Cc1ccc(C(C(=O)NCc2ccc(F)cc2)N(Cc2ccco2)C(=O)c2snc(C(N)=O)c2N)o1 (stereo not given)	Granule exo inh 74.1
O=C(Nc1ccc2c(c1)CCC2)c1cnn2c1NC(c1ccco1)CC2C(F)(F)F (stereo not given)	MC4R barr agon 16.8
Cc1ccc(OCCCOc2ccc(Cl)cc2Cl)c([N+](=O)[O-])n1	none (no result: MC4R antag cAMP, A1 inh, Granule exo inh, MC4R barr agon, NTR1 ag)
CCOc1ccc(NC(=S)Nc2ccc(OCC)cc2)cc1	none
CCOC(=O)[C@H]1[C@H]2COc3ccc(Br)cc3[C@@H]2N2C(=O)c3cc(F)c(F)cc3NC(=O)[C@@]12C	none
CS(=O)(=O)c1ccc(C(=O)OC2CCOC2=O)cc1[N+](=O)[O-] (stereo not given)	MC4R antag cAMP 31.5
COc1ccc(/C=C(\C#N)C(=O)N2COCC2(C)C)cc1	Granule exo inh 56
O=C(CSc1cccc[n+]1[O-])NC1CCCCC1	A1 inh 8.3
CCOC(=O)CCCNS(=O)(=O)c1c(C)ccc2nsnc12	A1 inh 6.6
COc1ccccc1NC(=O)N1CCC(c2nc3cc(C)c(C)cc3[nH]2)CC1	none
O=C(Cc1coc2ccc3ccccc3c12)NC1CCCc2ccccc21 (stereo not given)	MC4R barr agon 9.1
COc1ccc(S(=O)(=O)CCc2nnc(NC(=O)c3ccc(F)cc3)s2)cc1	none
COC(=O)[C@]12C[C@H](CC(=O)NCc3cccc4ccccc34)C(=O)N(CCC3=CCCCC3)C1=C[C@H](COCc1ccccc1)O[C@@H]2C	none (no result: MC4R antag cAMP, A1 inh, Granule exo inh, MC4R barr agon, NTR1 ag)
Cc1cc(Cl)ccc1OCC(=O)N[C@@H](Cc1ccccc1)c1nc2ccccc2[nH]1	MC4R barr agon 13
Cc1ccc(S(=O)(=O)N(C(=O)c2ccncc2)c2ccc(OC(=O)c3ccncc3)c3ccccc23)cc1	Granule exo inh 117.7
CCc1c(Cc2cccc(F)c2)ncn1CCc1ccccc1OC	none (no result: MC4R antag cAMP, A1 inh, Granule exo inh, MC4R barr agon, NTR1 ag)
O=C(NC(=S)Nc1ccc(O)cc1)c1cncc(Br)c1	sPLA2-III inh 21.9
COc1ccc2cc3cc(C(=O)NCCC(C)C)oc3nc2c1	MC4R barr agon 8.8
Cc1ccc(-c2ccc(/C=N/NC(N)=S)o2)cc1	Granule exo inh 103
Cc1ccc2cc(/C=C/C(=O)c3ccco3)c(Cl)nc2c1	Granule exo inh 94.9
C=C(CN(C)C)C(=O)c1cc(C)ccc1C	MC4R antag cAMP 47 (no result: A1 inh, NTR1 ag)
Cc1oc2c(c1C(=O)c1ccccc1)C(=O)C(=O)c1ccccc1-2	Granule exo inh 102.3
NC(=O)c1ccccc1NCC(=O)c1ccc(F)cc1	sPLA2-III inh 21.3
Cc1ccc2[nH]c(-c3cccc(F)c3)cc(=O)c2c1	none
COc1ccccc1C(=O)NC(=Nc1nc2ccccc2o1)NC(=O)c1ccccc1OC	NTR1 ag 40.5
O=C(Oc1ccc(-c2cnc3ccccc3n2)cc1)c1cc([N+](=O)[O-])ccc1Cl	MC4R antag cAMP 29.3
COC[C@H]1O[C@]2(c3ccccc3)CO[C@H]1[C@@H](/C=C/c1ccccc1)C2	none (no result: MC4R antag cAMP, A1 inh, Granule exo inh, MC4R barr agon, NTR1 ag)
CCN(C(=O)[C@H]1CC(=O)O[C@@H]1c1ccccc1)c1ccccc1	none (no result: MC4R antag cAMP, A1 inh, Granule exo inh, MC4R barr agon, NTR1 ag)
CCOc1ccc(CNC(=O)CCCN2C(=O)C(c3ccccc3)Oc3cccnc32)cc1 (stereo not given)	MC4R barr agon 9.1
Cc1ccc2c(c1)C1CS(=O)(=O)N(Cc3ccccc3)CN1C2 (stereo not given)	none (no result: MC4R antag cAMP, A1 inh, Granule exo inh, MC4R barr agon, NTR1 ag)
CCN(CC)S(=O)(=O)c1cccc(NC(=O)CC2CCCC2)c1	none
CCCNS(=O)(=O)c1cccc(C(=O)OCc2cc(=O)oc3cc(OC)ccc23)c1	Granule exo inh 70
CC(C)(C)NC(=S)NNC(=O)c1ccc2ncccc2c1	none
CN1CCN(C(=O)CCN2C(=O)/C(=C\c3ccc(F)cc3)SC2=S)CC1	none
COc1ccc(/C=C2/C(=O)ON=C2c2ccccc2)cc1OC	none
O=S1(=O)CCOCC(CO)N1Cc1cccc(Br)c1 (stereo not given)	none (no result: MC4R antag cAMP, A1 inh, Granule exo inh, MC4R barr agon, NTR1 ag)
COc1ccc(NC(=O)CCn2c(=S)[nH]c3ccccc3c2=O)cc1	MC4R barr agon 8.6
